# Compound activity (PubChem)
# SENP8 block-1: human SENP8 protease inhibitors, primary screen, biochemical, fluorescence, Nedd8 protein substrate, uHTS; recombinant SENP8; 0.64% of 360,000 active; inhibition, % at 20 µM; Sentrin-specific protease 8 (Homo sapiens), Q96LD8; in the data active = inhibition mostly above about 40%, no sharp cut-off; inactive = mostly below about 27%
# Target sequence (Q96LD8 whole entry, looked up): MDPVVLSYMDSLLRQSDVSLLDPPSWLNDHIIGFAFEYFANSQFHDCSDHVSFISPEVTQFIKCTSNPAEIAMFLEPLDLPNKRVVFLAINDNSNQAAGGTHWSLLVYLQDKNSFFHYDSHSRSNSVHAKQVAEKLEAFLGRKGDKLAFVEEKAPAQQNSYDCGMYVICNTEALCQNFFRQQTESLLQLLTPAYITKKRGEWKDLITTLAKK
# SENP8 block-2: SENP8 protease inhibitors, primary screen, biochemical, luminescence | inhibition, % at 10 µM | 1.2% of 330,000 active | Sentrin-specific protease 8 (Homo sapiens), Q96LD8 | AID 2540, 2010 | purified SENP8, Z-RLRGG-aminoluciferin cleavage; in the data active = inhibition above about 50%
# SENP7 inh: SENP7 protease inhibitors, primary screen, biochemical, luminescence, uHTS. recombinant SENP7, Z-RLRGG-aminoluciferin luminescence, 40 min. inhibition, % at 5 µM. 1.5% of 330,000 active. AID 434973, 2010;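 active = inhibition above about 50% at the single test dose, limit read from the data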;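 also: plate controls were DMSO with enzyme for no effect and no enzyme buffer wells for full effect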
# Target sequence (Q9BQF6 706-1050 limits assumed): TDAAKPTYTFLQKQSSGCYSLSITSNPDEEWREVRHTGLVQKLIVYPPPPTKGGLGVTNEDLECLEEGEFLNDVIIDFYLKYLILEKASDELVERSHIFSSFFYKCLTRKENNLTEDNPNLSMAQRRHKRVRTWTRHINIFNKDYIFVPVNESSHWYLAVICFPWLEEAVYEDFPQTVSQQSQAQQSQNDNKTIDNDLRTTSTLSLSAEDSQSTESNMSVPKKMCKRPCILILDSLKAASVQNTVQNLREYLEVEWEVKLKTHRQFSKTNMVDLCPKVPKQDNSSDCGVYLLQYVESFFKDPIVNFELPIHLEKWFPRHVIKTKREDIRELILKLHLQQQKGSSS
# SENP6 inh: SENP6 protease inhibitors, primary screen, biochemical, luminescence, uHTS | 1.8% of 330,000 active | inhibition, % at 10 µM | Recombinant SENP6 catalytic domain, aminoluciferin luminescence | Sentrin-specific protease 6 (Homo sapiens), Q9GZR1;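 active = inhibition above about 50% at the single tested dose, limit read from the data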;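 also: plate controls were DMSO wells with enzyme for no effect and DMSO wells lacking enzyme for full effect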
# SENP1 inh: human SENP1 catalytic domain inhibitors, primary screen, biochemical, FRET, uHTS; Sentrin-specific protease 1 (Homo sapiens), Q9P0U3; recombinant SENP1 catalytic domain, CyPet-SUMO1-YPet FRET cleavage; inhibition, % at 10 µM; 0.21% of 360,000 active;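 active = inhibition at least 30% at 10 µM, raw YFP signal under a set limit, fluorescence ratio 0.5 to 1.5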;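 also: 0% = enzyme with DMSO and 100% = no enzyme wells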
#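 Test system: hSENP1 catalytic domain, recombinant; Amount: 20 pM final SENP1 enzyme; Medium: Tris pH 8 buffer plus EDTA, NaCl, BME, BSA, NP40, catalase; Schedule: 50 min enzyme reaction, room temperature, light-protected; Technique: FRET fluorescence in CFP and YFP emission channels; Controls: no-enzyme wells low, DMSO-plus-enzyme wells high control.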
# SENP8 confirm: SENP8 protease inhibitors, retest, confirmation, biochemical, luminescence, single concentration; Recombinant SENP8, Z-RLRGG-aminoluciferin luminescence, 60 min; shares compounds with SENP7 inh; inhibition, % at 12.5 µM; 40% of 6,200 active;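 active = mean inhibition across replicates above about 50%, limit read from the data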
# SENP6 conf: SENP6 protease inhibitors, confirmation, biochemical, luminescence, single concentration. shares compounds with SENP7 inh. recombinant SENP6, Z-RLRGG-aminoluciferin luminescence. 58% of 6,200 active. inhibition, % at 12.5 µM
# SENP7 confirm: SENP7 protease inhibitors, retest, confirmation, biochemical, luminescence, single concentration. shares compounds with SENP7 inh. recombinant SENP7, Z-RLRGG-aminoluciferin luminescence, 40 min. inhibition, % at 12.5 µM. 69% of 6,200 active. AID 488917, 2010
# Casp3 SENP sel: caspase-3 protease inhibitors, confirmation, selectivity assay for SENP inhibitor project, biochemical, single concentration; shares compounds with SENP7 inh; purified caspase-3, Z-DEVD-aminoluciferin luminescence, 60 min; inhibition, % at 12.5 µM; 60% of 6,200 active;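 active = mean inhibition above about 50%, limit read from the data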;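 also: plate controls were enzyme with DMSO for no effect and wells without caspase-3 for full effect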
# SENP luc ctr: interferes with luciferase luminescence in SENP counter-screen; shares compounds with SENP7 inh; Pre-incubated SENP8/Z-RLRGG-aminoluciferin, luciferase luminescence interference; inhibition, % at 12.5 µM; 39% of 6,200 active; AID 488919;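 active = mean inhibition above about 50% when retested at one dose, limit read from the data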;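 also: plate controls were DMSO wells with completed reaction for no effect and substrate without enzyme for full effect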
# Numbers without * were called inactive; · = no result given. Most compounds without a hit are left out; they make up all but 2.5% or so of the library.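 The calls were made as follows, unless noted: active = mean inhibition above about 50% in the one-dose retest (limit read from the data); inactive = the rest.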
SMILES,SENP8 block-1,SENP8 block-2,SENP7 inh,SENP6 inh,SENP1 inh,SENP8 confirm,SENP6 conf,SENP7 confirm,Casp3 SENP sel,SENP luc ctr
CC(=O)c1ccc(N2CCN(C(=O)C3CCN(S(=O)(=O)c4cccs4)CC3)CC2)cc1,-154.6,1.0,4.2,-8.0,0.3,·,·,·,·,·
Cc1cc(N2Cc3ccccc3C2)ccc1C=O,-2.3,49.7,10.9,56.7*,0.0,45.1,72.8*,93.0*,80.2*,28.3
CC(=NNC(=S)N1CC2CCC(CC2)C1)c1ccncn1,-6.4,·,·,·,1.5,·,·,·,·,·
N#C/C(=C\c1ccc([N+](=O)[O-])o1)c1nc2ccccc2[nH]1,·,10.7,11.1,30.4,·,·,·,·,·,·
Cc1ccc(-c2nc3ncccn3c2Nc2ccc3c(c2)OCCO3)cc1,-2.8,-1.0,-1.4,4.1,17.7,·,·,·,·,·
CC(Oc1ccccc1F)C(=O)NC1CCS(=O)(=O)C1 (centres undefined),11.0,4.2,-3.5,7.6,3.9,·,·,·,·,·
COc1ccc(-c2nc3c(-c4ccccc4)cnn3cc2C)cc1F,14.6,0.1,9.0,15.9,-17.8,·,·,·,·,·
CC(=O)[C@@]1(O)Cc2c(O)c3c(c(O)c2[C@H](O[C@H]2C[C@H](N)[C@H](O)[C@H](C)O2)C1)C(=O)c1ccccc1C3=O,28.7,·,·,·,105.1,·,·,·,·,·
Cn1c(/N=C/c2c[nH]c3ccccc23)nc2ccccc21,17.0,94.2*,93.0*,95.0*,-6.2,95.8*,96.8*,102.9*,94.3*,20.1
N/C(=N\OC(=O)c1ccc2ccccc2c1)c1ccccn1,-19.6,95.8*,100.5*,94.3*,2.6,94.9*,96.9*,102.2*,97.5*,27.4
COC(=O)c1cc(C(=O)N2CCN(C(=O)c3ccco3)CC2)cc([N+](=O)[O-])c1,-0.8,-3.9,-3.5,-4.8,1.1,·,·,·,·,·
COc1ccc([N+](=O)[O-])cc1C(=O)C(=O)c1ccccc1,43.7*,-11.8,-14.6,-11.4,3.6,·,·,·,·,·
CCOc1ccc(-c2nc(-c3cccnc3)no2)cc1,31.9,85.1*,94.8*,72.5*,3.6,5.2,73.0*,90.6*,74.4*,32.6
Cc1ccc2c(Cl)c(C(=O)Nc3cc(C)on3)sc2c1,14.4,-12.6,27.4,-3.0,3.0,·,·,·,·,·
COCC(C)N1C(=O)Cc2c1nc(N)c1c(N)nc(N3CCN(c4ccccc4F)CC3)c(C#N)c21 (centres undefined),-393.9,25.8,23.6,74.7*,-67.8,-8.9,-3.3,-4.2,-2.2,-5.4
CCS(=O)(=O)c1nc(S(=O)(=O)c2ccc(C)cc2)c(NCCCN(C)C)s1,2.5,-10.5,-2.1,-12.6,-3.4,·,·,·,·,·
COc1ccc(C(=O)Nc2cccc(C(=O)O)c2)cc1S(=O)(=O)N1CCCC1,3.2,35.8,54.4*,51.2*,0.2,37.8,35.8,73.4*,15.9,9.3
Cc1nn(C(=O)c2cccs2)c(N)c1-c1ccccc1,1.8,-3.1,0.8,29.2,2.1,·,·,·,·,·
CCOc1ccc(-c2nc(CN3CCCCC3CCn3cccn3)c(C)o2)cc1 (centres undefined),-2.0,-2.8,2.5,13.9,-6.4,·,·,·,·,·
CC1(C)CC(=O)C(C=Nc2ccc3[nH]ncc3c2)=C(O)C1,-104.5,-4.1,4.8,2.7,-3.3,·,·,·,·,·
CCCN(CCC)c1nc2ccccc2n2c(C)nnc12,-61.3,9.3,-2.9,17.5,2.4,·,·,·,·,·
COc1cc(SC)ccc1C(=O)Nc1ccc(C)cc1C,8.4,61.4*,70.2*,75.2*,0.8,20.3,25.6,24.5,38.7,6.1
Oc1cccc(-c2nc3ccccc3s2)c1,-142.3,91.6*,95.4*,96.4*,-1.3,-23.1,94.9*,101.5*,87.1*,95.2*
Cn1nc([N+](=O)[O-])nc1Oc1ccc(C(C)(C)C)cc1,16.5,-5.7,5.8,-18.7,0.0,·,·,·,·,·
CCN(C[C@H]1N[C@@](CC)(C(=O)OC)[C@H]2C(=O)N(C)C(=O)[C@@H]12)C(=O)c1ccccc1,8.7,-1.2,3.7,12.2,0.8,·,·,·,·,·
SMILES,SENP8 block-1,SENP8 block-2,SENP7 inh,SENP6 inh,SENP1 inh,SENP8 confirm,SENP6 conf,SENP7 confirm,Casp3 SENP sel,SENP luc ctr
COc1cccc(NC(=O)C(=S)NC2CCCCC2)c1,19.4,9.9,51.5*,-25.9,1.0,59.2*,65.1*,84.4*,48.1,33.4
Cc1ccc2c(c1)COc1c3ccc(C(=O)O)cc3nn1-2,-68.0,94.9*,99.7*,95.3*,0.7,96.0*,96.2*,101.0*,96.9*,95.2*
O=C(Nc1ccc2c(c1)oc1ccccc12)c1ccc(Br)o1,-25.1,21.4,77.5*,47.6,-0.2,5.6,16.2,28.4,10.6,4.6
COc1ccc(NC(=O)c2cc3ccccc3o2)cc1,12.1,35.4,33.2,64.4*,1.1,43.5,34.9,71.1*,50.2*,8.8
Cc1ccc(O)c(N=Nc2ccccc2)n1,8.1,95.4*,100.4*,93.1*,1.3,94.6*,98.2*,103.0*,96.5*,62.2*
Cc1ccc(NC(=O)c2ccccc2O)cc1,-82.6,28.3,41.1,53.3*,-2.7,54.8*,50.9*,77.6*,61.1*,65.7*
CCCCn1nnnc1C(c1cc2ccccc2o1)N1CCN(C(=O)OC(C)(C)C)CC1 (centres undefined),14.1,·,·,·,0.0,·,·,·,·,·
COc1ccc(C/C(N)=N/OC(=O)c2cccs2)cc1,5.7,-3.3,0.0,-3.8,2.0,·,·,·,·,·
CCCC[C@@H]1CNC(=O)C(=O)N1CCCC,9.7,·,·,·,16.4,·,·,·,·,·
O=C(NCC1CC1)c1ccc2c3n(nc2c1)-c1ccccc1CO3,-224.4,77.8*,68.1*,82.3*,-2.6,83.0*,83.9*,98.1*,91.7*,80.0*
